# From PubChem BioAssay
# FXIa inh = blocks human coagulation factor XIa protease activity; P03951; purified FXIa, Boc-Glu-Ala-Arg-AMC fluorogenic substrate; inhibition, % at 5 µM; 0.14% of 220,000 active;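 active means inhibition of at least 40%; inactive means inhibition below 40%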;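 further: fluorescence of freed AMC excited at 355 nm; 0% = enzyme without compound and 100% = no enzyme blank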
# Target sequence (P03951 19-387 limits assumed): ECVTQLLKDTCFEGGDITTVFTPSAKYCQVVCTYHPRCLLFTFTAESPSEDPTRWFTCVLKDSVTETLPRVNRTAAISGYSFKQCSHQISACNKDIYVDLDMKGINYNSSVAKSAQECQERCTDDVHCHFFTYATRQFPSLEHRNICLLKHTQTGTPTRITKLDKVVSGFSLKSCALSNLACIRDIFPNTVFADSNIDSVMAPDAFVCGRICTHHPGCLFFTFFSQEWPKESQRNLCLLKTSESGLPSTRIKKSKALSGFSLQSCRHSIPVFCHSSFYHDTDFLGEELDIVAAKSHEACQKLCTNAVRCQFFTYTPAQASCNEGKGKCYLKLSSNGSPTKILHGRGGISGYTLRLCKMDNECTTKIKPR
# Target sequence (P03951 388-625 limits assumed): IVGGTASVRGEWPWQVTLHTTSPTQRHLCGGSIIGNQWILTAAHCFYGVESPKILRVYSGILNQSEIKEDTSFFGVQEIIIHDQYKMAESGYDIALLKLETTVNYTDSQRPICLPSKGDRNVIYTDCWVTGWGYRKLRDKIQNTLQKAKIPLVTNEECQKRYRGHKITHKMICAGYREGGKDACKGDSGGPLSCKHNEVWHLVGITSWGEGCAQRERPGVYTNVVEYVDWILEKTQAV
# EP2 antag = inhibitors of human EP2 prostaglandin E2 receptor. inhibition, % at 25 µM. AID 1422. 0.52% of 260,000 active. C6 glioma cells expressing human EP2, cAMP TR-FRET; cells stimulated with saturating PGE2. P43116;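 active means percent inhibition above 40 after rounding to a whole number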;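 further: rat C6 glioma host cells with rolipram phosphodiesterase inhibitor present; the protocol text gives 20 µM as final concentration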
# EP2 mod = modulators of human EP2 prostaglandin E2 receptor; 0.83% of 260,000 active; P43116; induction, % at 25 µM; EP2-expressing cells, cAMP HTRF FRET, PGE2 co-stimulation;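 active means compounds whose cAMP rise, as percent of the full-agonist control response, exceeds 60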;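 further: rat C6 glioma line stably carrying human EP2 under a CMV promoter; the protocol text gives 20 µM as final concentration; 100% = response of wells given 1 µM PGE2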
# hK5 inh = inhibitors of human kallikrein 5; 0.59% of 210,000 active; recombinant hK5, fluorogenic AMC substrate cleavage; inhibition, % at 5 µM;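 active means inhibition of 40% or more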;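 further: 0% = enzyme controls without compound and 100% = no-enzyme blanks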
# FXIIa inh = blocks human coagulation factor XIIa protease activity; P00748; purified FXIIa, Boc-QGR-AMC fluorogenic substrate, 2 h; inhibition, % at 5 µM; 0.3% of 220,000 active; AID 800; in the data active means inhibition above about 40%;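 further: 0% = enzyme with no compound and 100% = blank without enzyme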
# Thrombin inh = thrombin (human) inhibition; P00734; alpha-thrombin, Boc-VPR-AMC fluorogenic substrate cleavage; inhibition, % at 5 µM; 0.26% of 220,000 active; AID 1046;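 active means inhibition at or above 40%; inactive means inhibition below 40%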;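 further: 0% = enzyme with no compound and 100% = wells without enzyme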
#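 Material: Human alpha-thrombin protein | Buffer or medium: pH 7.5 Tris-saline with Tween 20 | Reagent: Boc-VPR-AMC substrate, 15 µM final | Schedule: Reaction at ambient temperature | Detection: AMC fluorescence at 355 nm excitation and 460 nm emission | Evaluation: Percent inhibition scaled between no-compound controls and no-enzyme blanks | Controls: no-compound enzyme wells and no-enzyme blanks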
# The depositor's hits bear a star; . = no result given. This is a sample that favours compounds with a hit; in the whole collection about 2.1% have one here.
SMILES,FXIa inh,EP2 antag,EP2 mod,hK5 inh,FXIIa inh,Thrombin inh
c1cc2c(c(NC3=NCCN3)c1)CCCC2,.,43*,-12,.,.,.
Clc1cccc(C2NCc3ccccc3-n3cccc32)c1 (stereo unspecified),-4,4,69*,0,3,-4
O=C(NCc1ccccn1)c1ccccc1Cl,4,1,25,61*,14,11
CCN1CCN(C(=O)COc2ccc(Cl)cc2Cl)CC1,.,4,-51,.,.,.
COC(=O)c1ccc(C(C(=O)NC2CCCCC2)N(CCN2CCOCC2)C(=O)Cc2cccs2)cc1 (stereo unspecified),1,3,-6,-1,100*,-8
CC1=C(O)C(=O)C=C2C1=CC=C1[C@@]2(C)CC[C@@]2(C)[C@@H]3C[C@](C)(C(=O)O)CC[C@]3(C)CC[C@]12C,.,110*,-41,.,.,.
CCOP(=O)(OCC)C(NC(=O)c1ccccc1Cl)=C(Cl)Cl,-9,12,18,-2,3,-2
CCOc1ccc(O)c(CN2C3CCC2CC(O)(c2ccccc2F)C3)c1 (stereo unspecified),.,3,43,.,.,.
C=CCn1cc(CN2C3CCC2CC(O)(c2cccc(F)c2)C3)c(C)n1 (stereo unspecified),.,6,-69,.,.,.
Clc1cc(I)cc(Cl)c1NC1=NCCN1,.,17,7,.,.,.
COc1ccc(CC2c3cc(OC)c(OC)cc3CCN2C)cc1O (stereo unspecified),8,16,24,5,14,0
CC(=O)N1CN2CN(C(C)=O)CC(C(=O)c3ccccc3)(C2)C1,8,15,9,48*,19,17
Cn1ccnc1C1(O)CC2CCC(C1)N2CC(=O)N1CCCc2ccccc21 (stereo unspecified),.,.,-7,.,.,.
CCCCCn1c(N)c(C(=O)NCc2cccs2)c2nc3ccccc3nc21,-2,4,59,-113,1,-3
CC[n+]1c(/C=C/N(C)c2ccccc2)sc2ccc(Cl)cc21,3,5,-27,3,13,3
OC(CN1CC=C(c2ccc(F)cc2)CC1)c1ccc2c(c1)OCCO2 (stereo unspecified),.,10,-85,.,.,.
Nc1cc[c]([Hg])cc1.Nc1nc2c(ncn2[C@H]2O[C@H](CO)[C@@H](O)[C@@H]2O)c(=[SH+])[nH]1,.,104*,-43,.,.,.
COc1ccc(CN2CCN(C(=O)COc3ccc(C)cc3)CC2)c(OC)c1OC,.,14,-57,.,.,.
C=CCOc1c(CN2C3CCC2CC(O)(c2cccc(F)c2)C3)cccc1OC (stereo unspecified),.,3,-51,.,.,.
CC(=O)N1CN2CN(C(C)=O)CC(C(=O)c3ccc([N+](=O)[O-])cc3)(C2)C1,-3,12,26,1,8,-4
C=CCn1ncc(CN2C3CCC2CC(O)(c2ccc(OC)cc2)C3)c1C (stereo unspecified),.,10,33,.,.,.
CN(C)c1ccc(/C=C/c2cc[n+](C)c3ccccc23)cc1,-3,56*,-87,-20,-2,2
CC(c1cccc(F)c1)n1cc(C(=O)NC2CCCC2)nn1 (stereo unspecified),.,8,-11,.,.,.
COc1cccc(CN2CCN(C(=O)Cc3ccccc3F)[C@@H](C)C2)c1,.,.,-29,.,.,.
CCC1=C(C[C@H]2NCCc3cc(OC)c(OC)cc32)C[C@H]2c3ccccc3CCN2C1,.,52*,21,.,.,.
SMILES,FXIa inh,EP2 antag,EP2 mod,hK5 inh,FXIIa inh,Thrombin inh
CCn1cc(CN2CCCC(C(=O)c3cccc(OC)c3)C2)c(C)n1 (stereo unspecified),-7,5,-46,-3,1,-18
CCCCn1c(N)c(C(=O)NCc2cccs2)c2nc3ccccc3nc21,-15,2,62*,-35,-2,-6
O=C(O)CN1CCN(CC(=O)O)CC(=O)[O][Hg][O]C(=O)C1,.,103*,-25,.,.,.
O=C1NC(=S)NC(=O)C1=Cc1cccn1-c1ccc(O)cc1,0,112*,-113,3,6,-6
Cc1ccc(C2(c3ccc(C)c(O)c3C)CCN(C)CC2)c(C)c1O,.,112*,-45,.,.,.
CN(C)CCN(Cc1ccc(F)cc1)C(=O)Cc1n[nH]c(=O)c2ccccc12,.,3,-26,.,.,.
Cc1c(O)c(O)cc2c1CC=C1[C@@]2(C)CC[C@@]2(C)C3C[C@](C)(C(=O)O)CC[C@]3(C)CC[C@]12C (stereo partly specified),.,8,4,.,.,.
CCOC(=O)c1ccc(N=C(c2ccccc2)c2c(O)n(C)c(=O)n(C)c2=O)cc1,-13,17,11,43*,-1,-8
C#CCOc1ccc(CN2C3CCC2CC(O)(c2ccccc2F)C3)cc1OC (stereo unspecified),.,5,-16,.,.,.
CN(C)c1ncc(CN2C3CCC2CC(O)(c2ccccc2F)C3)cn1 (stereo unspecified),.,8,-10,.,.,.
O=C(CN1C2CCC1CC(O)(c1ccccn1)C2)Nc1ccc(Cl)cc1 (stereo unspecified),.,.,-71,.,.,.
CN(C)c1ccc(/C=C/C=C/c2sc3ccccc3[n+]2C)cc1,-5,46*,-77,0,12,-2
Cc1ccc(NC(=[OH+])c2cc3ccccc3cc2O)c(C)c1.Cc1ccc(NC(=[OH+])c2cc3ccccc3cc2O)c(C)c1.[Ni],.,43*,-6,.,.,.
Nc1nc(=S)c2ncn(C3OC(CO)C(O)C3O)c2[nH]1 (stereo unspecified),2,14,0,0,12,2
CC[n+]1c(/C=C/C=C/c2ccc(N(C)C)cc2)sc2ccccc21,-12,115*,-155,3,-1,-6
COCCc1ncc(CN2C3CCC2CC(O)(c2cccc(F)c2)C3)cn1 (stereo unspecified),.,5,-28,.,.,.
Cc1ccc(S(=O)(=O)N[C@@H](CCCCN)C(=O)CCl)cc1,.,17,66*,.,.,.
CCCSc1nc2ccccc2c(=O)n1-c1ccccc1C,.,15,75*,.,.,.
CC(Cc1ccc(O)cc1)NCC(O)c1cc(O)cc(O)c1 (stereo unspecified),-2,7,82*,1,5,.
Cc1nc(-c2ccccc2)c(CC(=O)N(CCN(C)C)C2CCN(C)CC2)s1,.,5,-43,.,.,.
O=C(c1cccn2c(=O)c3ccc(Cl)cc3nc12)N1CCC2(CC1)OCCO2,21,.,7,-2,9,-20
CC(C)OP(=O)(OC(C)C)C(O)c1ccccc1F (stereo unspecified),1,50*,2,-9,3,5
CCCn1cc(CN2CCCC(C(=O)c3cccc(OC)c3)C2)c(C)n1 (stereo unspecified),32,7,-18,21,75*,-7
O=C(c1cccn2c(=O)c3cc(Br)ccc3nc12)N1CCC2(CC1)OCCO2,55*,9,-5,38,1,20
